# PMC12738293 (Oncogene, 2025)
# No end group written: not given here.
# Tests used:
# [1] = biological target: T1, Human Gemin4 protein (Homo sapiens, UniProt P57678); test: MicroScale thermophoresis; type: binding
# T1 sequence (P57678 1-1058): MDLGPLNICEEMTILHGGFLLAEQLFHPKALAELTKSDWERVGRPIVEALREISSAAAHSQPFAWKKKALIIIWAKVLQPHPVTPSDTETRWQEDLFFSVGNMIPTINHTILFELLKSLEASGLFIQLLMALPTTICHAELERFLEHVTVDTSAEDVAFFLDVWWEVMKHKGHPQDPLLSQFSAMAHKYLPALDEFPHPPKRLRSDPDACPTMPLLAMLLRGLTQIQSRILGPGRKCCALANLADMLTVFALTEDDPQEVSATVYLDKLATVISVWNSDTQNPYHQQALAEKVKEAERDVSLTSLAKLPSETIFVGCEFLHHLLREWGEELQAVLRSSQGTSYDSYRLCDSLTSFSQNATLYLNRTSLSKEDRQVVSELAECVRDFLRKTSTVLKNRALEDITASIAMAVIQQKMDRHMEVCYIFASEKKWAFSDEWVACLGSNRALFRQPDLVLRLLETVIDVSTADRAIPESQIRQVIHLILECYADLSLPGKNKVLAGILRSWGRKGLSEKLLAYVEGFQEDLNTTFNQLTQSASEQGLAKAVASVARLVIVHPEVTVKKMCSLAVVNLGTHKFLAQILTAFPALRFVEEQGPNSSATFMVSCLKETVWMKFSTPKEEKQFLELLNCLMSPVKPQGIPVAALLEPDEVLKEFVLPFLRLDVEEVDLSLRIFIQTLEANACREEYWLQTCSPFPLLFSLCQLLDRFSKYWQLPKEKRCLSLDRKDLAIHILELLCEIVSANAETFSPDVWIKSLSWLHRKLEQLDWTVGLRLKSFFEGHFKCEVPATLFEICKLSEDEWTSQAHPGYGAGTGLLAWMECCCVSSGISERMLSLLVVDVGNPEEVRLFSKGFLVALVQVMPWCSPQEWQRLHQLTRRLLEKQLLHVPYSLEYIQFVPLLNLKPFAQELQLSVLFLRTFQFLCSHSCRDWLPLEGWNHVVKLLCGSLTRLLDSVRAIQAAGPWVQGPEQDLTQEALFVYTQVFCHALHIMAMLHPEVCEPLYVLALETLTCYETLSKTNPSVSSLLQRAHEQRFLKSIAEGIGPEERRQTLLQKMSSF
# How it was run: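 Human Gemin4 expressed in HEK293 cells and labelled with Cy5 through cysteine sulfhydryl groups. Binding of the test peptide to the labelled protein was measured by microscale thermophoresis, and affinity was derived with the instrument's affinity analysis tool.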
# [2] = system: Gemin4; test: Co-IP, XLH-36/Gemin4; type: binding; settings: endogenous interaction, Fig. 5E
# [3] = system: Gemin4; test: Immunofluorescence co-staining XLH-36/Gemin4; type: cell-based; settings: MDA-MB-231 cells, confocal immunofluorescence
# How it was run: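 Cells fixed 15 min at RT in β-galactosidase staining fixative, permeabilised with Triton X-100 for 15 min, blocked in 5% BSA for 30 min at RT. Primary antibody overnight at 4 °C, then secondary antibodies 2 h at RT in the dark. DAPI counterstain 10 min in the dark; imaged by fluorescence microscopy. PBS washes between steps.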
# [4] = system: Gemin4; test: yeast two-hybrid assay; type: binding; settings: DDO medium SD/Trp-/Leu-, TDO medium SD/Trp-/Leu-/HIS-
sequence,measurement,setting,value
MRQGPSTEVPGRAPRPRGPAASRADPSLRPEGGQDP [XLH-36],Kd,[1],4.76 µM
same,interaction with Gemin4,[2],only Gemin4 was confirmed to interact with XLH-36
same,IF interaction with Gemin4,[3],XLH-36 indeed interacted with Gemin4
same,direct interaction with Gemin4,[4],supported the direct interaction between XLH-36 and Gemin4
